Arrestin-AP2 inh: blocks beta-arrestin peptide binding to AP2 adaptin; FITC-arrestin peptide / GST-AP2 beads, flow cytometry; AP2 beta2 appendage carries R879A mutation; inhibition, % at 10 µM; actives 0.31% (n = 340,000);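 active = inhibition above a set limit, near 3 SD of compounds lacking own fluorescence, cut at about 54% in these data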;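 also: plate controls were DMSO wells for no effect and 5 µM unlabelled arrestin peptide for full effect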
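System: GST-AP2 R879A glutathione beads; medium: PBS, Tween 20 0.05%, BSA 0.1%; reagent: fluorescein-tagged arrestin peptide at 50 nM final; schedule: pre-incubation 12 min, peptide binding 1 h, room temperature; detection: flow cytometry, FL1 (488/535 nm); read-out: inhibition as reduced fluorescein signal on beads, percent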
APOBEC3A inh: blocks human APOBEC3A ssDNA deamination; recombinant A3A, FAM/TAMRA ssDNA deamination fluorescence; inhibition, % at 20 µM; actives 0.41% (n = 330,000); AID 493011;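 active = at least 40% inhibition at 20 µM here, with at most 30% in a related deaminase screen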;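 also: plate controls were A3A with DMSO for no effect and wells lacking A3A enzyme for full effect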
Target sequence (P31941 whole entry, looked up): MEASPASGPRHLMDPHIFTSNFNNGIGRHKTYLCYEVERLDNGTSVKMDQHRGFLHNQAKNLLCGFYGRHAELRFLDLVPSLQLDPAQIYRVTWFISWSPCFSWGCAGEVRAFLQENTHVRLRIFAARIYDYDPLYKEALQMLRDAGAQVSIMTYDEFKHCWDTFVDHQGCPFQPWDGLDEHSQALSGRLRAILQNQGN
A3G deaminase: blocks human APOBEC3G single-stranded DNA deamination; actives 0.28% (n = 330,000); Q9HC16; recombinant A3G, ssDNA deamination FAM/TAMRA fluorescence; AID 493012; inhibition, % at 20 µM;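 active = inhibition of at least 40% at 20 µM, with no more than 30% in the related APOBEC3A deaminase screen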;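 also: plate controls were DMSO wells with A3G for no effect and wells lacking A3G enzyme for full effect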
AHR activator: human AHR activation | activation, % at 5 µM | P35869 | AHR-responsive luciferase reporter cells, luminescence | AID 2796 | actives 2.5% (n = 320,000); in the data active = activation above about 47%;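 also: 0% = vehicle wells and 100% = reference agonist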
UCH37 DUB inh: blocks the human deubiquitinase UCH37; purified proteasome/UCH37, Ub-AMC cleavage fluorescence; inhibition, % (no concentration beside the values); actives 0.33% (n = 330,000); AID 588478;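 active = mean inhibition over replicate wells above about 20%, limit read from the data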;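 also: 0% = compound-free wells with enzyme and 100% = wells lacking proteasome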
Target sequence (Q9Y5K5 whole entry, looked up): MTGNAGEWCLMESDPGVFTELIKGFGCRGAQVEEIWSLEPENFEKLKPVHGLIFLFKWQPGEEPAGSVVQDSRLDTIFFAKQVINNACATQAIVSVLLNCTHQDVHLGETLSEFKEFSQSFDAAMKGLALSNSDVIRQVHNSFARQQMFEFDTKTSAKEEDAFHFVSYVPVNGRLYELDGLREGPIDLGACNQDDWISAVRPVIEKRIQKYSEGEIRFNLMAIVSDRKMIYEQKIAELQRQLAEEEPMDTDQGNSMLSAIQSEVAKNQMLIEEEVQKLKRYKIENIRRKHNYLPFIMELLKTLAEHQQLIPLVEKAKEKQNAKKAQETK
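system = Proteasome-associated human UCH37 deubiquitinase | amount = 0.15 nM proteasome as dispensed | medium = pH 7.4 Tris-HCl (50 mM) with ovalbumin, ATP-MgCl2, DTT | incubation = 30 min preincubation with enzyme, 25 min cleavage at room temperature | detection = AMC fluorescence 355/460 nm | read-out basis = percent inhibition | controls = no-proteasome and no-compound wells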
PolyA inhibitor: inhibitors of polyadenylation in S. cerevisiae | S. cerevisiae SKY197-pL101 polyadenylation reporter, beta-gal luminescence; efflux-impaired pdr1/pdr3 knockout yeast; score 100 = 6 SD above DMSO | actives 0.02% (n = 300,000) | activity score, % at 12 µM;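 active = lowest replicate activity score at least 50, where 100 means six control SD above control mean; inconclusive = lowest score under 50 but half or more replicates reach 50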;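 also: yeast exposed to compound for 9 h at 30 °C; higher score means more reporter readthrough which indicates perturbed polyadenylation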
An asterisk follows results filed as active; ? = inconclusive; / = not tested or not shown; ! = repeats disagree. Rows were chosen to be rich in hits. Some 3.4% of all compounds tested hit in one or more screens of this group.

SMILES | Arrestin-AP2 inh | APOBEC3A inh | A3G deaminase | AHR activator | UCH37 DUB inh | PolyA inhibitor
Cc1ccc(C(=O)C(OC(=O)CNC(=O)c2ccc(Cl)cc2)c2ccccc2)cc1 (configuration not stated) | 2.5 | 0.7 | 0.3 | 0.3 | -1.0 | 18.3
O=C(Nc1ccc(C(F)(F)F)cc1)c1csc(-c2ccncc2)n1 | 30.1 | -2.1 | -6.7 | 66.5* | -0.8 | 5.4
COc1ccc(/C(N)=N/OC(=O)c2ccc(Br)o2)cc1 | 19.6 | -0.6 | -7.7 | 68.5* | 0.5 | -9.1
O=[N+]([O-])c1cccc(C=Nn2c(-c3cccnc3)n[nH]c2=S)c1 | / | / | / | / | 7.3 | /
Cn1cccc1C(=O)NC(=O)CSc1cccc[n+]1[O-] | -0.2 | -5.9 | -4.8 | 5.8 | 1.3 | 6.6
COc1cccc(/C=N/n2c(SC)nnc2-c2ccccc2)c1O | 17.9 | -4.6 | -7.4 | 11.6 | / | 29.8
Cc1cc(C)c(C(CC(=O)c2cccs2)C(C#N)C#N)c(C)c1 (configuration not stated) | -0.8 | -1.2 | -3.4 | 58.1* | 4.7 | -26.4
COC(=O)NN=Cc1cn(CCCOc2ccccc2)c2ccccc12 | / | / | / | / | 4.2 | /
Cc1ccc(S(=O)(=O)Oc2ccccc2C=NNc2ccc(C(=O)O)cc2)cc1 | / | / | / | / | 3.6 | /
CC(=NNC(=O)c1ccccc1)c1ccccc1F | / | / | / | / | 6.2 | /
Cn1cncc1C#Cc1ccc2cc(CCO)oc(=O)c2c1 | -2.5 | -5.1 | -10.6 | 48.5* | 3.1 | /
c1ccc2c(c1)OCCOCCOc1ccccc1OCCOCCO2 | 29.9 | 6.8 | -1.7 | 64.2* | 0.7 | 8.8
COc1ccccc1C(=O)ON=C1CCCc2c1ccc(OC)c2[N+](=O)[O-] | / | / | / | / | 4.5 | /
CCNC(=S)Nc1cc(OC)c(NC(=O)c2ccco2)cc1OC | -2.1 | -2.8 | -1.4 | 0.1 | 4.5 | -3.1
O=C(NN=Cc1cc2c(cc1[N+](=O)[O-])OCO2)c1cccnc1 | / | / | / | / | 8.3 | /
O=C(Nc1ccc(Cl)cc1)Nc1nc(-c2sccc2Br)cs1 | -4.4 | -3.0 | -5.5 | 61.5* | 2.9 | -4.8
COc1cc(OC)cc(C(=O)NC(=S)NCCc2ccccc2)c1 | 8.1 | -1.7 | 4.6 | 69.1* | 3.3 | -20.5
O=C(Nc1ccc(F)cc1F)Nc1csc2ccccc12 | 15.3 | -2.2 | -5.5 | 50.9* | 1.8 | -3.2
Cc1ccc(O)c(N=NC2=C(O)CC(C)(C)CC2=O)c1 | 13.2 | 2.2 | -3.6 | 37.9 | 16.3 | -30.0
CC(=O)c1cccc(-c2ccc3c(=O)[nH]c(Nc4ccccc4)cc3c2)c1 | 0.2 | 1.2 | -2.0 | 24.2 | 31.1* | -2.0
O=[N+]([O-])c1cc(C=Nn2cnnc2)ccc1N1CCCC1 | / | / | / | / | 21.4* | /
N#C/C(=N\Nc1cccc2ccccc12)c1nnc2n1CCCCC2 | 6.3 | -1.2 | -4.8 | 54.2* | / | -4.4
COc1ccc(OC)c2sc(NC(=O)c3ccc(S(=O)(=O)N(C)C)cc3)nc12 | 0.0 | -2.9 | -4.7 | 69.0* | 1.4 | -5.5
CCCc1c(C(=O)NN=C/C(C)=C/c2ccccc2)nnn1-c1nonc1N | / | / | / | / | 3.8 | /
CCOc1cc2c3c(c1)C1(C(=O)N3C(C)(C)CC2C)C(C#N)=C(N)N2C(=C1C#N)Nc1ccccc12 (configuration not stated) | -25.5 | 2.1 | -5.8 | 58.0* | -7.9 | 13.4
SMILES | Arrestin-AP2 inh | APOBEC3A inh | A3G deaminase | AHR activator | UCH37 DUB inh | PolyA inhibitor
COC(=O)CNc1c(-c2ccccn2)nc2ccc(Br)cn12 | -3.8 | -1.9 | 1.1 | 61.9* | 2.8 | -13.9
CCCN(CCC)Cc1c(C(=O)NN=Cc2ccc(C)o2)nnn1-c1nonc1N | / | / | / | / | -15.9 | /
O=C(NN=Cc1cc(Br)cc(Cl)c1O)c1ccc2c(c1)OCO2 | / | / | / | / | -0.3 | /
CCc1cccc(NC(=S)Nc2cccc3ccccc23)c1 | -9.9 | 2.0 | 0.6 | 78.1* | 2.2 | -2.8
Cn1nc(-c2ccc(Cl)cc2)c2cc(C(=O)NCCN3CCOCC3)sc21 | 3.1 | 1.1 | -7.0 | 49.9* | -81.6 | -13.6
COc1ccc(OC)c(Nc2ncnc3sccc23)c1 | -5.7 | 0.5 | 5.5 | 13.4 | -2.4 | 13.6
COc1cc(C=NN2CCN(C3c4ccccc4-c4ccccc43)CC2)cc(OC)c1OC | / | / | / | / | 5.2 | /
O=c1[nH]c(Nc2ccccc2)cc2ccccc12 | 17.3 | -0.3 | -0.4 | 3.4 | -26.7 | 10.4
COc1cccc(NC(=O)CSc2nc3n[nH]c(C)c3c(=N)n2-c2cccc(OC)c2)c1 | -4.3 | 0.2 | -0.5 | 18.5 | 4.6 | 10.7
